Results taken from PubChem BioAssay AID588752 (Vanderbilt Specialized Chemistry Center, 2011).
Active and inactive are the calls of the source. The rule behind the calls is not given here.

target: Muscarinic acetylcholine receptor M5 (Rattus norvegicus) (UniProt P08911); assay: potentiation of ACh response at rat M5 – CHO cells, Fluo-4 calcium mobilization, selectivity assay, dose response (AID 588752); details: Fluo-4, ACh EC20, at 30 µM (top of the series)
Method in brief: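 System – CHO cells stably expressing rat muscarinic M5 receptor · Timing – 144 s compound pre-incubation, 86 s to EC80, 37 °C · Signal – kinetic Fluo-4 AM fluorescence of intracellular calcium mobilization · Also added – acetylcholine at EC20, then acetylcholine at EC80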

Sequence of Muscarinic acetylcholine receptor M5 (Rattus norvegicus) (P08911 whole entry, looked up): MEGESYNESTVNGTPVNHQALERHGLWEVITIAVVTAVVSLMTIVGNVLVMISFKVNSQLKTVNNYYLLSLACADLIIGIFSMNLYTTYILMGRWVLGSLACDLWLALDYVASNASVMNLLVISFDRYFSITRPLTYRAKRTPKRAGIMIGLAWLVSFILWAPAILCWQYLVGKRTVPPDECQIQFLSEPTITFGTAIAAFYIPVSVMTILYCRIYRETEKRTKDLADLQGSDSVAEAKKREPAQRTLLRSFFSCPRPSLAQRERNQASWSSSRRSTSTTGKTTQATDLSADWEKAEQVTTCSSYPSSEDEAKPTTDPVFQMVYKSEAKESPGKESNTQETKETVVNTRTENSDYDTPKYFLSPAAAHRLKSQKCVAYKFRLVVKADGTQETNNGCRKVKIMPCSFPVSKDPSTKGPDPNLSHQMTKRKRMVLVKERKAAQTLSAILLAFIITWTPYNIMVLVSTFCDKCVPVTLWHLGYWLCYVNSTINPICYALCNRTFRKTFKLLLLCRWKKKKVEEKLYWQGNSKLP

SMILES	outcome
Cc1nc2sc(C(=O)NCc3ccncc3)c(N)c2c(C)c1Cl	inactive
Cc1nc2sc(C(=O)NCCc3ccncc3)c(N)c2c(C)c1Cl	inactive
Cc1nc2sc(C(=O)NCc3ccccc3)c(N)c2c(C)c1Cl	inactive
Cc1nc2sc(C(=O)NC3CC3)c(N)c2c(C)c1Cl	inactive
Cc1nc2sc(C(=O)NCc3cccnc3)c(N)c2c(C)c1Cl	inactive
Cc1nc2sc(C(=O)NCc3ccc4c(c3)OCO4)c(N)c2c(C)c1Cl	inactive
Cc1nc2sc(C(=O)NCc3nccs3)c(N)c2c(C)c1Cl	inactive
Cc1nc2sc(C(=O)NCc3cccc(F)c3F)c(N)c2c(C)c1Cl	inactive
Cc1nc2sc(C(=O)NCc3ccncn3)c(N)c2c(C)c1Cl	inactive
